Rows were chosen to be rich in hits. Some 3.7% of all compounds tested hit in one or more screens of this group.
eIF4E-4G inh: blocks eIF4E binding to eIF4G; P63073+Q04637; TR-FRET eIF4E-eIF4GI(517-606) binding, 2 h; inhibition, % at 21.7 µM; 0.37% of 220,000 active; AID 782;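 also: 0% = full FRET control wells and 100% = background wells lacking eIF4GI fragment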
NCF1 inh: blocks human p47phox regulatory protein of NADPH oxidases; 0.53% of 220,000 active; P14598; inhibition, % at 24.7 µM; AID 1274; p47phox/p22phox peptide binding, fluorescence polarization, 2 h;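 also: 0% = p47phox with labelled peptide and 100% = labelled peptide alone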
RBBP9 inhibitor: inhibitors of human serine hydrolase RBBP9; O75884; recombinant RBBP9, FP-Rh probe fluorescence polarization; inhibition, % at 7.94 µM; 0.2% of 220,000 active; AID 1515;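 active = inhibition above the campaign mean of all tested compounds plus 3 SD, cut at about 14% in these data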;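 also: plate controls were DMSO wells with RBBP9 for no effect and wells lacking RBBP9 protein for full effect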
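system = RBBP9 protein | input = RBBP9 at 2.5 µM in dispensed solution, before mixing | measured by = fluorescence polarization (mP), excitation 525 nm, emission 598 nm | incubation = enzyme-compound preincubation 30 min, then probe labeling 45 min, 25 °C | buffer or medium = Tris-NaCl-Pluronic buffer, pH 8.0 | compound = single dose 7.94 µM | also added = FP-Rh probe, 375 nM dispensing solution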
14-3-3 Bad inh: disrupts binding of bovine 14-3-3 zeta to phospho-Bad peptide; 0.71% of 220,000 active; inhibition, % at 21.7 µM; AID 781; TR-FRET 14-3-3zeta/Dy647-pBad peptide displacement, 1 h;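 active = inhibition above about 70%, limit read from the data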;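 also: 0% = full 14-3-3 plus peptide FRET controls and 100% = background without 14-3-3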
Target sequence (P63103 whole entry, looked up): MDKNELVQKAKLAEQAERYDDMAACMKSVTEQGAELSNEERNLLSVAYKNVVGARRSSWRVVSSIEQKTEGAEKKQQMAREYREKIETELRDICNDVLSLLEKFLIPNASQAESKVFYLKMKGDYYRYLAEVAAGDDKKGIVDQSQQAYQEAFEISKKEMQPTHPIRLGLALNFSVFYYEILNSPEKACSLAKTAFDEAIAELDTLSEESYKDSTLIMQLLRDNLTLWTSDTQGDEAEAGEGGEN
WT yeast gro inh: growth inhibition of WT yeast, mitochondrial fusion screen; inhibition, % at 10 µM; mitochondrial fusion phenotypic screen, WT strain; 2.1% of 190,000 active; AID 1362; in the data active = inhibition above about 58%; tested in S. cerevisiae
EBV gp42 block: inhibitors of Epstein-Barr virus glycoprotein 42; Q1HVG2; AID 1085; 0.42% of 220,000 active; inhibition, % (tested at 21.74 µM); Fluorescence polarization binding assay, mP read-out; in the data active = inhibition above about 50%
Target sequence (Q1HVG2 whole entry, looked up): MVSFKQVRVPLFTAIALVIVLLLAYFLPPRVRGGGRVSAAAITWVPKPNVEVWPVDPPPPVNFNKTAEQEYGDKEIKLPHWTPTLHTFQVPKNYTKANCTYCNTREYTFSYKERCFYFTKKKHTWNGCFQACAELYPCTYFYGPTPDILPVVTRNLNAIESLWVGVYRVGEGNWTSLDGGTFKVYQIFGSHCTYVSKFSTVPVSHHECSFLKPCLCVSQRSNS
* = called active by the depositor; . = not tested or not shown; + = active, no number; [ ] = another dose, or the depositor's remark.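 The calls were made as follows, unless noted: active = inhibition above about 30% (limit read from the data); inactive = the rest.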

SMILES	eIF4E-4G inh	NCF1 inh	RBBP9 inhibitor	14-3-3 Bad inh	WT yeast gro inh	EBV gp42 block
CC(C)NC(=O)C1CCN(C2CCN(Cc3ccc4cccc(F)c4n3)CC2)CC1	1	-16	-1	-9	9	-15
CCc1nnc(NS(=O)(=O)c2ccc(NC(=O)/C=C/c3ccc(OC)cc3OC)cc2)s1	1	-48	-8	-4	6	-12
CN(C1CCCCC1)S(=O)(=O)c1ccc2c(c1)c(=O)c(C(=O)NCCN1CCCC1)cn2C	5	51*	1	11	-6	-7
COC(=O)CSc1nc2cc3c(cc2cc1C)OCO3	7	-12	-7	7	70*	-15
O=C1/C(=C/c2ccc([N+](=O)[O-])cc2)C=C(c2ccccc2)N1c1ccc(O)cc1	-33	56*	0	-2	51	5
COc1cccc(CN(C)C(=O)c2cccc(OC3CCN(C4CCCC4)CC3)c2)c1	-4	4	3	-10	3	8
O=c1oc2cc(O)ccc2cc1-c1nc2c(s1)CCc1ccccc1-2	-5	-35	-3	3	98*	127*
CCOC(=O)C1CCN(C(=O)c2cccnc2Oc2ccccc2)CC1	-7	12	-11	1	.	-1
CC(C)(C)Nc1nc(SCc2ccccc2)nc(N2CCOCC2)n1	-2	-3	-3	2	66*	-4
CC1=C(C(=O)N2CCc3ccccc32)C2(CCC(C)CC2)OC1=O (stereo not drawn)	-1	4	5	84*	25	3
Cc1ccccc1N=Nc1c(C)[nH]n(C(N)=S)c1=O	-4	0	5	-15	61*	-3
CCOC(=O)c1c(C)nc2sc3c(=O)n(-c4ccc(C(C)=O)cc4)nnc3c2c1-c1ccc(Cl)cc1	-16	60*	-3	-7	13	2
COC(=O)C1C(c2ccccc2)C(C(=O)OCc2ccco2)C1c1ccccc1 (stereo not drawn)	-4	-7	-3	-2	76*	1
Nc1cc([N+](=O)[O-])ccc1O	16	2	12	17	-4	-12
Cc1cccc(N=Nc2c(C)[nH]n(C(N)=S)c2=O)c1C	-10	-1	-2	-18	72*	-6
NCCc1c(-c2ccccc2)n(-c2ccccc2)c2ccccc12	10	-19	-4	-4	87*	-9
c1ccc2[nH]c(CN3CCCCCC3)nc2c1	10	-1	-6	-8	1	-7
CC12CCC(c3c(C(=O)Nc4nccs4)nn(-c4ccccc4)c31)C2(C)C (stereo not drawn)	-2	-4	-8	-6	76*	4
O=C(Cc1cccs1)N(Cc1ccco1)C1(C(=O)NC2CCCCC2)CCCCC1	4	43*	-4	-16	5	-13
O=C(Nc1ccc(N2CCOCC2)nc1)c1ccccc1Cl	1	-8	5	-5	.	-5
S=c1[nH]nc(-c2ccco2)n1/N=C/c1cccc(Cl)c1Cl	10	-15	-9	5	22	3
COC(=O)c1sccc1NC(=O)CC1C(=O)NCCN1C(=O)c1ccc(F)cc1 (stereo not drawn)	-2	2	-9	4	.	-4
CCN(CC)S(=O)(=O)c1ccc(C(=O)N2CCN(CCN3C(=O)c4cccc5cccc(c45)C3=O)CC2)cc1	-3	8	-3	-5	-11	0
CCc1n[nH]c(=S)n1/N=C/c1ccc(N(C)c2ccccc2)cc1	-2	.	2	-13	72*	2
COc1ccccc1Oc1ccc2c(c1)C(=O)N(c1cccc3ncccc13)C2=O	10	36*	9	-8	-4	-10
SMILES	eIF4E-4G inh	NCF1 inh	RBBP9 inhibitor	14-3-3 Bad inh	WT yeast gro inh	EBV gp42 block
Cc1ccc(NC(=O)Cn2cccc2)cc1Cl	-1	-1	5	+	-5	-6
CCN(CC)c1ccc(NC2=C(Cl)C(=O)c3ccccc3C2=O)cc1	19	35*	-4	3	49	-36
COCCN(C(=S)Nc1cccc(C)c1)C(C)c1cccs1 (stereo not drawn)	-2	-13	-5	-10	59*	-19
CCCS(=O)(=O)c1nnnn1-c1cccc(OC)c1	5	-4	-1	-3	76*	-24
CC1=C(C(=O)OCC(C)C)C(c2cccs2)NC(=S)N1 (stereo not drawn)	6	7	-8	6	9	-27
S=C(NCc1ccccc1)NCc1ccc(CNC(=S)NCc2ccccc2)cc1	1	-22	-10	-3	2	-14
Cc1ccc(C)c(NS(=O)(=O)c2cc(C(=O)Nc3ccccc3-c3ccccc3)ccc2Cl)c1	-9	-9	-31	4	30	-1
CC1=C(C#N)C(NC(=O)c2ccc(C)cc2)(C(F)(F)F)C(=O)N1 (stereo not drawn)	1	-9	6	-2	77*	-2
O=C(Nc1ccc(Br)c2ccccc12)c1ccc2ccccc2c1O	0	-7	7	-1	.	-13
CCOC(=O)NC(c1ccc(C(C)C)cc1)C(Cl)(Cl)Cl (stereo not drawn)	22	-2	1	6	69*	-15
Cc1c(N=NC2=C(O)CC(C)(C)CC2=O)c(=O)n(-c2ccccc2)n1C	-1	-9	-10	-20	0	-43
CCCNC(=O)NC(C)C12CC3CC(CC(C3)C1)C2 (stereo not drawn)	4	-18	-8	2	1	-10
COc1ccc(-c2[nH]c(-c3cc(OC)c4c(c3)OCO4)nc2-c2ccccc2)cc1	2	-43	0	-5	63*	-24
Cc1sc(NC(=O)Cn2[nH]c(=O)c3ccccc3c2=O)nc1-c1ccccc1	-36	-31	-9	21	21	-9
CCc1cccc(OCCCn2ccnc2)c1	-1	-5	-6	60	11	-6
CN(CC(=O)O/N=C(\N)c1cccc([N+](=O)[O-])c1)S(=O)(=O)c1ccccc1	-1	5	0	6	58*	-1
Cc1cc(C)nc(N/N=C/C2=C(O)CC(c3ccc(F)cc3)CC2=O)n1 (stereo not drawn)	3	0	-4	-11	.	-15
CCN(CC)S(=O)(=O)c1ccc(NC(=O)c2nc3nc(C)cc(C)n3n2)cc1	-12	-7	0	1	.	-25
Cc1ccc(Nc2nc(=O)c3cc([N+](=O)[O-])ccc3s2)cc1	1	4	-14	25	.	4
Cc1onc(-c2ccccc2Cl)c1C(=O)N(Cc1nc(-c2ccccc2)no1)C1CCCCC1	0	-9	8	3	44	-11
Cc1onc(-c2c(Cl)cccc2Cl)c1/C(N)=N/OC(=O)C1CC1	1	1	0	-1	.	-11
CCOC(=O)c1c(C)n(-c2ccc(C)cc2)c2ccc(OCC(O)CNCC3CCCO3)cc12 (stereo not drawn)	6	8	-1	27	72*	-17
CCOC(=O)N1CCN(C(=O)c2ccccc2Oc2ccccc2)CC1	-4	-5	-4	-9	-11	130*
COc1ccc(Nc2nc(NCc3ccco3)nc(N/N=C/c3ccccc3)n2)cc1	-2	2	-6	81*	11	-1

Screening results: PubChem, several laboratories
